pEC50, pIC50: −log10 of the molar value. In brackets after ≈: the same amount, converted by molar mass. Activity calls are given as the source filed them. The calls are words filed in the database; no cut-off is given here.
What was measured:
CCRF-CEM [1] = experiment: Cytotoxicity against human CCRF-CEM cells after 72 hrs by MTT assay; format: functional, cell-based
Method in brief: (§1)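 Raji and CCRF-CEM cells incubated with compounds for 72 h. Viability read by MTT reduction to formazan, optical density at 570 nm. Data analysed by one-way ANOVA. IC50 taken as concentration giving 50% growth inhibition. Highest concentration tested 10 μM.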

Raji [2] = experiment: Cytotoxicity against human Raji cells after 72 hrs by MTT assay; format: functional, cell-based; method in brief: as §1
Escherichia coli [3] = experiment: Antibacterial activity against Escherichia coli MG1655 after 24 hrs by micro-broth dilution method; format: functional; details: K-12 substr. MG1655, 24 h
Method in brief: (§2)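 CLSI broth microdilution. Compounds serially diluted in cation-adjusted Mueller Hinton broth. Inoculum from fresh overnight MHA plate scrape, adjusted to 1 × 10^7 CFU/ml, 5 μL added per well. Incubated at 37 °C for 24 h. MIC = lowest concentration with no visible growth; median of at least three independent replicates. Highest concentration tested 64 μM.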

Raji [4] = experiment: Cytotoxicity against human Raji cells at 10 uM after 72 hrs by MTT assay; format: functional, cell-based; method in brief: as §1
CCRF-CEM [5] = experiment: Cytotoxicity against human CCRF-CEM cells at 10 uM after 72 hrs by MTT assay; format: functional, cell-based; method in brief: as §1
[6] = system: Human immunodeficiency virus 1; experiment: Antiviral activity against HIV1 HxB2 infected in human TZM-bl cells assessed as inhibition of virus neutralization after 48 hrs by luciferase assay; format: functional, organism-based; details: Human immunodeficiency virus 1, HxB2, TZM-bl
Method in brief: (§3)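 Single-round HIV-1 pseudoviruses made in 293T cells and titrated on TZM-bl cells. Virus giving ~1 × 10^6 RLU incubated 1 h at 37 °C with serially diluted samples. TZM-bl cells then plated at 1 × 10^5 per well for 48 h. Read-out: luciferase in cell lysate. IC50 = 50% neutralization. Highest concentration tested 100 μM.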

[7] = system: Human immunodeficiency virus 1; experiment: Antiviral activity against HIV1 SF162 infected in human TZM-bl cells assessed as inhibition of virus neutralization after 48 hrs by luciferase assay; format: functional, organism-based; details: for pIC50: Human immunodeficiency virus 1, SF162, TZM-bl, 48 h, read-out: IC50; method in brief: as §3
Staphylococcus aureus [8] = experiment: Antibacterial activity against Staphylococcus aureus 8325 after 24 hrs by micro-broth dilution method; format: functional; details: NCTC 8325, 24 h; method in brief: as §2
[9] = system: Human immunodeficiency virus 1; experiment: Antiviral activity against HIV1 HxB2 infected in human TZM-bl cells assessed as inhibition of virus neutralization at 100 uM after 48 hrs by luciferase assay; format: functional, organism-based; method in brief: as §3
Staphylococcus aureus [10] = experiment: Antibacterial activity against Staphylococcus aureus 8325 at 64 uM after 24 hrs by micro-broth dilution method; format: functional; details: NCTC 8325; method in brief: as §2
[11] = system: Human immunodeficiency virus 1; experiment: Antiviral activity against HIV1 SF162 infected in human TZM-bl cells assessed as inhibition of virus neutralization at 100 uM after 48 hrs by luciferase assay; format: functional, organism-based; method in brief: as §3
Escherichia coli [12] = experiment: Antibacterial activity against Escherichia coli MG1655 at 64 uM after 24 hrs by micro-broth dilution method; format: functional; details: K-12 substr. MG1655; method in brief: as §2
[13] = system: Human immunodeficiency virus; experiment: Antiviral activity against HIV; format: functional; details: Human immunodeficiency virus 1; read-out: ED50 (the source's name)
[14] = Cytotoxicity against human TZM-bl cells at 33 uM after 48 hrs; format: cell-based
[15] = system: Human immunodeficiency virus 1; experiment: Antiviral activity against HIV1 LAI; format: functional, organism-based; details: Human immunodeficiency virus 1, LAI
[16] = Cytotoxicity against human MT4 cells; format: cell-based

## Nc1nc(Cl)nc2c1ncn2[C@H]1C[C@H](O)[C@@H](CO)O1 [CLADRIBINE]
CCRF-CEM [1]
  pIC50: 9.30
Raji [2]
  pIC50: 8.05

## CN(Cc1ccccc1)c1nc(Cl)nc2c1ncn2[C@@H]1O[C@@]2(CO)CO[C@@H]1[C@@H]2O
Escherichia coli [3]
  MIC: 16 µM (≈ 6.69 µg/mL)
Raji [4]
  growth inhibition (GI): inactive
CCRF-CEM [5]
  growth inhibition (GI): inactive
[6]
  pIC50: 4.60
[7]
  pIC50: 4.55
Staphylococcus aureus [8]
  MIC: 8 µM (≈ 3.34 µg/mL)

## O=C(c1ccccc1)N(C(=O)c1ccccc1)c1nc(N(C(=O)c2ccccc2)C(=O)c2ccccc2)c2ncn([C@@H]3O[C@@]4(CO)CO[C@@H]3[C@@H]4OCc3ccccc3)c2n1
[9]
  inhibition: inactive
CCRF-CEM [1]
  pIC50: 6.44
Staphylococcus aureus [10]
  inhibition: inactive
[11]
  inhibition: inactive
Raji [2]
  pIC50: 6.60
Escherichia coli [12]
  inhibition: inactive

## CCNc1nc(N)c2ncn([C@@H]3O[C@@]4(CO)CO[C@@H]3[C@@H]4OCc3ccccc3)c2n1
[9]
  inhibition: inactive
Raji [4]
  growth inhibition (GI): inactive
Staphylococcus aureus [10]
  inhibition: inactive
CCRF-CEM [5]
  growth inhibition (GI): inactive
Escherichia coli [12]
  inhibition: inactive
[7]
  pIC50: 4.22

## Cc1cn([C@@H]2O[C@@]3(CO)CO[C@H]3[C@H]2O)c(=O)[nH]c1=O
[13]
  pEC50: 6.85

## C=CCc1nc(/C=C/C)c2ncn([C@@H]3O[C@@]4(CO)CO[C@@H]3[C@@H]4OCc3ccccc3)c2n1
[14]
  Activity: Toxic
CCRF-CEM [1]
  pIC50: 5.12
Staphylococcus aureus [10]
  inhibition: inactive
Raji [2]
  pIC50: 5.24
Escherichia coli [12]
  inhibition: inactive
[6]
  pIC50: 5.62
[7]; tzm-bl
  IC50: Not Active

## Cc1cn([C@@H]2C=CC3(CO)C[C@@H]23)c(=O)[nH]c1=O (single isomer, unassigned)
[15]
  pEC50: 4.54

## CCCCNc1nc(N)c2ncn([C@@H]3O[C@@]4(CO)CO[C@@H]3[C@@H]4OCc3ccccc3)c2n1
Raji [4]
  growth inhibition (GI): inactive
Staphylococcus aureus [10]
  inhibition: inactive
CCRF-CEM [5]
  growth inhibition (GI): inactive
Escherichia coli [12]
  inhibition: inactive
[6]
  pIC50: 4.55
[7]
  pIC50: 4.17

## Cc1cn([C@H]2C[C@H](N=[N+]=[N-])[C@@H](CO)O2)c(=O)[nH]c1=O [ZIDOVUDINE]
[6]
  pIC50: 7.43
[13]
  pEC50: 9.00
[7]
  pIC50: 7.11

## OC[C@@]12CO[C@@H]([C@H](n3cnc4c(NCc5ccccc5)nc(Cl)nc43)O1)[C@@H]2OCc1ccccc1
Raji [4]
  growth inhibition (GI): inactive
Staphylococcus aureus [10]
  inhibition: inactive
CCRF-CEM [5]
  growth inhibition (GI): inactive
Escherichia coli [12]
  inhibition: inactive
[6]
  pIC50: 5.62
[7]
  pIC50: 5.15

## Cc1cn([C@H]2C[C@@H]3COC[C@]3(CO)O2)c(=O)[nH]c1=O
[16]
  CC50: 0.54 µg/mL (≈ 2.01 µM)

## Cc1cn([C@@H]2O[C@@]3(CO)COC[C@H]3[C@H]2O)c(=O)[nH]c1=O
[16]
  CC50: 0.54 µg/mL (≈ 1.9 µM)

— ChEMBL document CHEMBL1821725, “Synthesis and biological evaluation of 2',4'- and 3',4'-bridged nucleoside analogues” (Bioorg Med Chem, 2011)
